Measured values: ChEMBL document CHEMBL1914330 (Eur J Med Chem, 2011)
Active and inactive are the calls of the source. No cut-off for these calls is given here.

Assays:
[1] = test system: MOLT-4; experiment: Antiproliferative activity against human MOLT4 cells after 2 days by coulter counter analysis; type: functional, cell-based; conditions: MOLT-4, 48 h
[2] = Inhibition of bovine brain tubulin polymerization after 20 mins by turbidimetry; parameters: species or system Bos taurus
How it was run: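 Purified bovine brain tubulin at 10 µM was preincubated with compound in glutamate buffer at 30 °C, then cooled to 0 °C and GTP added. Samples were warmed to 30 °C in a recording spectrophotometer and assembly followed by turbidity.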

[3] = organism: Bos taurus; experiment: Displacement of [3H]colchicine from bovine brain tubulin at 5 uM by DEAE-cellulose filter method
How it was run: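 Inhibition of [³H]colchicine binding to bovine brain tubulin. Reaction mixtures held 1 µM tubulin, 5 µM [³H]colchicine and 5 µM test compound.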

[4] = test system: LoVo; experiment: Antiproliferative activity against human LoVo cells after 72 hrs by MTT assay; type: functional, cell-based
How it was run: (§1)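 Cells seeded at 8 × 10³ per well in complete medium and exposed to a range of compound concentrations at 37 °C for 72 h. Viability read by MTT test. IC50 taken as the concentration inhibiting proliferation by 50%.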

[5] = test system: CCRF-CEM; experiment: Antiproliferative activity against human CEM cells after 72 hrs by MTT assay; type: functional, cell-based; how it was run: as §1
[6] = test system: HeLa; experiment: Induction of apoptosis in human HeLa cells assessed as increase in hypodiploid DNA content at subG1-phase after 24 hrs by flow cytometric analysis relative to untreated control; type: functional, cell-based
How it was run: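 HeLa cells treated for 24 h over 0.06–0.5 µM. Cells fixed in ice-cold 70% ethanol, lysed with buffer containing RNase A and 0.1% Triton X-100, and stained with PI. DNA content read by flow cytometry, including the sub-G1 fraction. Mean ± SEM of three independent experiments.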

[7] = test system: HeLa; experiment: Induction of cell cycle arrest at G2/M phase in human HeLa cells assessed as decrease in Cdc25C expression at 0.25 to 5 uM after 24 hrs by Western blot analysis; type: functional, cell-based
How it was run: (§2)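 HeLa cells treated for 24 or 48 h were washed in cold PBS and lysed on ice for 30 min. Lysates were cleared at 15,000 × g, run on SDS-PAGE and blotted. Membranes were probed 2 h at room temperature with antibodies to the target protein, then peroxidase secondary and ECL. Blots were reprobed for β-actin as loading control.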

[8] = test system: HeLa; experiment: Induction of cell cycle arrest at G2/M phase in human HeLa cells assessed as disappearance of Cdc25C expression at 0.25 to 5 uM after 48 hrs by Western blot analysis; type: functional, cell-based; how it was run: as §2
[9] = test system: HeLa; experiment: Induction of apoptosis in human HeLa cells assessed as accumulation of late apoptotic cells after 24 hrs by Annexin-V-FITC/propidium iodide staining-based flow cytometric analysis; type: functional, cell-based
How it was run: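 HeLa cells treated for 24 or 48 h, then labelled with annexin-V-FITC and PI. Analysed by flow cytometry with excitation at 488 nm and emission at 525 nm (FITC) and 585 nm (PI). Quadrants scored as live, early apoptotic, late apoptotic or necrotic. Mean ± SEM of four independent experiments.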

[10] = test system: HeLa; experiment: Induction of apoptosis in human HeLa cells assessed as loss of mitochondrial membrane potential at 0.25 to 5 uM by JC1 staining-based flow cytometric analysis; type: functional, cell-based; conditions: TDE = time-dependent effect
How it was run: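 After 24 or 48 h treatment, HeLa cells were trypsinized and resuspended in HBSS with JC-1 (1 µM). Incubated 10 min at 37 °C, washed, and read by flow cytometry for red (590 nm) aggregate versus green (530 nm) monomer. Mean ± SEM of three experiments.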

[11] = test system: HeLa; experiment: Effect on Bax protein expression in human HeLa cells at 0.25 to 0.5 uM after 24 to 48 hrs by Western blot analysis; type: functional, cell-based; how it was run: as §2
[12] = test system: HT-29; experiment: Cytotoxicity against human HT-29 cells; type: functional, cell-based
[13] = test system: HT-29; experiment: Antitumor activity against human HT-29 cells xenografted in BALB/c nude mouse assessed as reduction in tumor growth at 100 mg/kg, ip administered 3 times per week for 1 week; type: functional; parameters: scale not given: the % may be the effect or the level left; conditions: route intraperitoneal
How it was run: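 HT-29 cells (1 × 10⁷/mL in serum-free RPMI 1640, 0.2 mL) were injected subcutaneously in the back of nude mice. At about 300 mm³ tumours, 18 mice were randomised to vehicle or drug groups. Drug in DMSO was given i.p. at 0.01 mL/g, 100 mg/kg, three times weekly for one week. Tumour volume = (L × W²)/2 by caliper; body weight also recorded; six mice per group.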

[14] = test system: HT-29; experiment: Antitumor activity against human HT-29 cells xenografted in BALB/c nude mouse assessed as reduction in tumor mass at 100 mg/kg, ip administered 3 times per week for 1 week; type: functional, organism-based; parameters: dose 100 mg/kg
[15] = test system: Mus musculus; experiment: Toxicity in nude BALB/c mouse xenografted with human HT-29 cells assessed as weight changes at 100 mg/kg, ip administered 3 times per week for 1 week; type: organism-based; parameters: dose 100 mg/kg, route intraperitoneal; conditions: in vivo, 168 h
How it was run: (§3)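 HT-29 cells in log phase, suspended at 1 × 10⁷ cells/mL in serum-free RPMI 1640, 0.2 mL injected subcutaneously into the back of nude mice. At about 300 mm³, mice were randomised to vehicle or treatment groups (six per group). The compound was given in DMSO by i.p. injection at 0.01 mL/g body weight. Body weight was recorded on set days; mice were euthanised after 23 days.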

[16] = test system: Mus musculus; experiment: Toxicity in nude BALB/c mouse xenografted with human HT-29 cells assessed as organism mortality at 100 mg/kg, ip administered 3 times per week for 1 week measured on day 7; type: organism-based; parameters: dose 100 mg/kg, route intraperitoneal; conditions: in vivo, 168 h; how it was run: as §3

Work on `COc1cc(C(=O)c2sc(N3CCCC3)nc2N)cc(OC)c1OC` yielded an IC50 [1] of 260 nM, an IC50 [2] of 1300 nM and an inhibition [3] of 67%. The IC50 [4] was 100 nM, the IC50 [5] was 20 nM and the Activity [6] was “Dose-dependent effect”. The Activity [7] was “Active”, the Activity [8] was “Active” and the Activity [9] was “Dose-dependent effect”. The Activity [10] was “tde”, the Activity [11] was “inactive” and the IC50 [12] was 20 nM. The Activity [13] was 58%, the Activity [14] was “Active” and the Activity [15] was “Non-toxic”. For the same molecule, the Activity [16] was “Toxic”.
